# pEC50, pIC50: −log10 of the molar value. The source made the active and inactive calls. The calls are words filed in the database; no cut-off is given here.
# Legend:
# Sindbis virus = experiment: Antiviral activity against Sindbis virus infected in vero cells assessed as reduction in virus-induced cytopathogenicity incubated for 7 days by microscopic analysis; assay type: functional, organism-based
# Reovirus sp. = experiment: Antiviral activity against Reovirus infected in vero cells assessed as reduction in virus-induced cytopathogenicity incubated for 7 days by microscopic analysis; assay type: functional, organism-based
# Influenza B virus [1] = experiment: Antiviral activity against Influenza B virus (B/Ned/537/05) infected in dog MDCK cells assessed as reduction in virus-induced cytopathogenicity incubated for 7 days by MTS assay; assay type: functional, organism-based
# Influenza A virus H3N2 [2] = experiment: Antiviral activity against Influenza A virus (A/HK/7/87(H3N2)) infected in dog MDCK cells assessed as reduction in virus-induced cytopathogenicity incubated for 7 days by microscopic analysis; assay type: functional, organism-based; conditions: A/Hong Kong/7/1987(H3N2)
# Influenza A virus [3] = experiment: Antiviral activity against Influenza A virus (A/Ned/378/05(H1N1)) infected in dog MDCK cells assessed as reduction in virus-induced cytopathogenicity incubated for 7 days by microscopic analysis; assay type: functional, organism-based
# Cytomegalovirus [4] = experiment: Antiviral activity against Cytomegalovirus AD169 infected in human HELF cells assessed as reduction in virus-induced cytopathogenicity incubated for 7 days by Giemsa staining based microscopic analysis; assay type: functional, organism-based; conditions: Human betaherpesvirus 5, AD169, HELF, 168 h
# Method in brief: (§1)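 Confluent HEL fibroblasts infected with CMV (Davis or AD-169) at 100 PFU/well for 2 h. Residual virus removed, then medium with graded compound concentrations added (duplicate). Incubated 7 days at 37 °C. Cytopathogenicity scored microscopically after ethanol fixation and Giemsa staining. EC50 read from plots of % cytopathogenicity versus concentration.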
# Human alphaherpesvirus 3 [5] = experiment: Antiviral activity against thymidine kinase deficient Varicella zoster virus infected in human HELF cells assessed as reduction in virus-induced cytopathogenicity incubated for 7 days by Giemsa staining based microscopic analysis; assay type: functional, organism-based; conditions: Human alphaherpesvirus 3, HELF, 168 h
# Coxsackievirus B4 = experiment: Antiviral activity against Human coxsackievirus B4 infected in vero cells assessed as reduction in virus-induced cytopathogenicity incubated for 7 days by microscopic analysis; assay type: functional, organism-based
# Human alphaherpesvirus 2 = experiment: Antiviral activity against Herpes simplex virus 2 G infected in human HELF cells assessed as reduction in virus-induced cytopathogenicity incubated for 7 days by microscopic analysis; assay type: functional, organism-based
# Human coronavirus 229E = experiment: Antiviral activity against Human coronavirus 229E infected in human HELF cells assessed as reduction in virus-induced cytopathogenicity incubated for 7 days by microscopic analysis; assay type: functional, organism-based
# MCF7 = experiment: Antiproliferative activity against human MCF7 cells assessed as reduction in cell viability incubated for 72 hrs by MTT assay; assay type: functional, cell-based; conditions: MCF7, 72 h
# Method in brief: (§2)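 Cells (ATCC) grown in DMEM with 10 FBS, penicillin/streptomycin, 2 mM glutamine, 37 °C, 5 CO2. 5000 cells/well seeded; after 24 h, freshly prepared dilutions at five concentrations (0.01–100 μM) added for 72 h. MTT read-out; absorbance converted to percentage growth by NIH formulas. Two experiments in quadruplicate; IC50 by linear regression.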
# Influenza A virus [6] = experiment: Antiviral activity against Influenza A virus (A/Ned/378/05(H1N1)) infected in dog MDCK cells assessed as reduction in virus-induced cytopathogenicity incubated for 7 days by MTS assay; assay type: functional, organism-based
# Human alphaherpesvirus 3 [7] = experiment: Antiviral activity against thymidine kinase positive Varicella zoster virus infected in human HELF cells assessed as reduction in virus-induced cytopathogenicity incubated for 7 days by Giemsa staining based microscopic analysis; assay type: functional, organism-based; conditions: Human alphaherpesvirus 3, HELF, 168 h
# Human alphaherpesvirus 1 [8] = experiment: Antiviral activity against Herpes simplex virus 1 KOS infected in human HELF cells assessed as reduction in virus-induced cytopathogenicity incubated for 7 days by microscopic analysis; assay type: functional, organism-based; conditions: strain KOS
# Influenza A virus H3N2 [9] = experiment: Antiviral activity against Influenza A virus (A/HK/7/87(H3N2)) infected in dog MDCK cells assessed as reduction in virus-induced cytopathogenicity incubated for 7 days by MTS assay; assay type: functional, organism-based; conditions: A/Hong Kong/7/1987(H3N2)
# HCT-116 = experiment: Antiproliferative activity against human HCT116cells assessed as reduction in cell viability incubated for 72 hrs by MTT assay; assay type: functional, cell-based; conditions: HCT-116, 72 h; method in brief: as §2
# SW-620 = experiment: Antiproliferative activity against human SW620 cells assessed as reduction in cell viability incubated for 72 hrs by MTT assay; assay type: functional, cell-based; conditions: SW-620, 72 h; method in brief: as §2
# [10] = Cytotoxicity against human HELF cells assessed as minimum cytotoxic concentration by observing alteration in cell morphology incubated for 3 days by microscopic analysis; assay type: cell-based; conditions: HELF cells
# Method in brief: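 Read-out is the minimum cytotoxic concentration (MCC): the lowest compound concentration giving a microscopically detectable change in cell morphology. Measured on confluent human embryonic lung (HEL) fibroblast cultures exposed to a range of compound concentrations.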
# [11] = Cytotoxicity against human HELF cells assessed as reduction in cell viability incubated for 3 days by coulter counter method; assay type: cell-based; conditions: 72 h
# Method in brief: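 HEL cells seeded at 5 x 10^3/well and allowed to proliferate 24 h, then exposed to graded compound concentrations for 3 days at 37 °C. Cell number counted with a Coulter counter.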
# Human adenovirus 2 = experiment: Antiviral activity against Human adenovirus 2 infected in human HELF cells assessed as reduction in virus-induced cytopathogenicity incubated for 7 days by microscopic analysis; assay type: functional, organism-based
# HepG2 = experiment: Antiproliferative activity against human HepG2 cells assessed as reduction in cell viability incubated for 72 hrs by MTT assay; assay type: functional, cell-based; conditions: HepG2, 72 h; method in brief: as §2
# HeLa = experiment: Antiproliferative activity against human HeLa cells assessed as reduction in cell viability incubated for 72 hrs by MTT assay; assay type: functional, cell-based; method in brief: as §2
# HFF = experiment: Cytotoxicity against human HFF cells assessed as reduction in cell viability incubated for 72 hrs by MTT assay; assay type: cell-based; method in brief: as §2
# Human alphaherpesvirus 1 [12] = experiment: Antiviral activity against Herpes simplex virus 1 TK-KOS-ACV infected in human HELF cells assessed as reduction in virus-induced cytopathogenicity incubated for 7 days by microscopic analysis; assay type: functional, organism-based
# A549 = experiment: Antiproliferative activity against human A549 cells assessed as reduction in cell viability incubated for 72 hrs by MTT assay; assay type: functional, cell-based; conditions: A549, 72 h; method in brief: as §2
# CFPAC-1 = experiment: Antiproliferative activity against human CFPAC-1 cells assessed as reduction in cell viability incubated for 72 hrs by MTT assay; assay type: functional, cell-based; method in brief: as §2
# Cytomegalovirus [13] = experiment: Antiviral activity against Cytomegalovirus Davis infected in human HELF cells assessed as reduction in virus-induced cytopathogenicity incubated for 7 days by Giemsa staining based microscopic analysis; assay type: functional, organism-based; conditions: Human betaherpesvirus 5, Davis, 168 h; method in brief: as §1
# Influenza B virus [14] = experiment: Antiviral activity against Influenza B virus (B/Ned/537/05) infected in dog MDCK cells assessed as reduction in virus-induced cytopathogenicity incubated for 7 days by microscopic analysis; assay type: functional, organism-based
Structure (SMILES),Activity (Sindbis virus),Activity (Reovirus sp.),Activity (Influenza B virus [1]),Activity (Influenza A virus H3N2 [2]),Activity (Influenza A virus [3]),pEC50 (Cytomegalovirus [4]),pEC50 (Human alphaherpesvirus 3 [5]),Activity (Coxsackievirus B4),Activity (Human alphaherpesvirus 2),Activity (Human coronavirus 229E),pIC50 (MCF7),Activity (Influenza A virus [6]),pEC50 (Human alphaherpesvirus 3 [7]),Activity (Human alphaherpesvirus 1 [8]),Activity (Influenza A virus H3N2 [9]),pIC50 (HCT-116),pIC50 (SW-620),MCC at 72 h [10] [µM],CC50 [11] [µM],Activity (Human adenovirus 2),further results
CC(C)(C)c1cn(C/C=C2\OC(=O)C(OCc3ccccc3)=C2OCc2ccccc2)nn1,inactive,inactive,inactive,inactive,inactive,5.05,5.00,inactive,inactive,inactive,5.31,inactive,4.93,inactive,inactive,4.33,4.68,100,55.5,inactive,"pIC50 (HepG2): 4.21; pIC50 (HeLa): < 4.00; pIC50 (HFF): 4.30; Activity (Human alphaherpesvirus 1 [12]): inactive; pIC50 (A549): 5.28; pIC50 (CFPAC-1; Homo sapiens, CFPAC-1, 72 h, read-out: IC50): < 4.00; pEC50 (Cytomegalovirus [13]): 5.28; Activity (Influenza B virus [14]): inactive"
O=C1O/C(=C\Cn2cc(-c3cc(F)cc(F)c3)nn2)C(OCc2ccccc2)=C1OCc1ccccc1,inactive,inactive,inactive,inactive,inactive,5.03,< 4.00,inactive,inactive,inactive,< 4.00,inactive,4.84,inactive,inactive,< 4.00,< 4.00,100,> 100,inactive,pIC50 (HepG2): < 4.00; pIC50 (HeLa): 4.75; pIC50 (HFF): < 4.00; Activity (Human alphaherpesvirus 1 [12]): inactive; pIC50 (A549): < 4.00; IC50 (CFPAC-1; cfpac-1): Not Active; pEC50 (Cytomegalovirus [13]): 5.05; Activity (Influenza B virus [14]): inactive

# From ChEMBL document CHEMBL4406859, “Antitumor and antiviral activities of 4-substituted 1,2,3-triazolyl-2,3-dibenzyl-L-ascorbic acid derivatives” (Eur J Med Chem, 2019)
